Data published in ChEMBL document CHEMBL1156306, “Discovery, biological evaluation, and structure-activity relationship of amidine based sphingosine kinase inhibitors” (J Med Chem, 2010).
The source made the active and inactive calls. The rule behind the calls is not given here.

target: Diacylglycerol kinase gamma (Homo sapiens) (UniProt P49619); assay: Inhibition of DAGgamma up to 100 uM; conditions: not given
Outline: (§1)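 Recombinant diacylglycerol kinases (γ, δ1, ζ) tested with compound at concentrations up to 100 μM.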

Sequence of Diacylglycerol kinase gamma (Homo sapiens) (P49619 whole entry): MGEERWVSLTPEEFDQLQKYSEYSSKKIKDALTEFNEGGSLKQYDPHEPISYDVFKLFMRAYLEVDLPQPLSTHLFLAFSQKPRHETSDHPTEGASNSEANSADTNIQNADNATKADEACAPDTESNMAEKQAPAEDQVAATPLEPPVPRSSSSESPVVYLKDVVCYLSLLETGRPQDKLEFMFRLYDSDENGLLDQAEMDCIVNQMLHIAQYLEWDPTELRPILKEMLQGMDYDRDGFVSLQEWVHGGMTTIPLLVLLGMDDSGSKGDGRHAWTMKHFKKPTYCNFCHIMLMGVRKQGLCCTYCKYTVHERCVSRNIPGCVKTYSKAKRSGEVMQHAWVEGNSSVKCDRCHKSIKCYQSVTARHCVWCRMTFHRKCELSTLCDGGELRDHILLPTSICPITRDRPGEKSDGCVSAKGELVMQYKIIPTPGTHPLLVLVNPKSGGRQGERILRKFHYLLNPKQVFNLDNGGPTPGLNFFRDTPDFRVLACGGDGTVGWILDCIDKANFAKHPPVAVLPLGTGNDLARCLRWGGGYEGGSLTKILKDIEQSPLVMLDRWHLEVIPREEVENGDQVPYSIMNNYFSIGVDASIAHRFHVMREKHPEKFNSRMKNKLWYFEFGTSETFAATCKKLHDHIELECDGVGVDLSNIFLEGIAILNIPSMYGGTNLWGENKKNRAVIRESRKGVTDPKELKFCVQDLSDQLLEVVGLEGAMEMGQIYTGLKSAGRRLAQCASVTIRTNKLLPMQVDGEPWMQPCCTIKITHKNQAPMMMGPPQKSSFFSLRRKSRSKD

inhibition	SMILES
inactive	CCCCCCCCCCCCc1ccc(C(=O)NC2(C(=N)N)CC2)cc1
inactive	CCCCCCCCCCCCc1ccc(NC(=O)C2(C(=N)N)CC2)cc1

target: T1, Diacylglycerol kinase delta (Homo sapiens) (UniProt Q16760); assay: Inhibition of DAGdelta1 up to 100 uM; conditions: not given; outline: as §1
T1 sequence (whole entry): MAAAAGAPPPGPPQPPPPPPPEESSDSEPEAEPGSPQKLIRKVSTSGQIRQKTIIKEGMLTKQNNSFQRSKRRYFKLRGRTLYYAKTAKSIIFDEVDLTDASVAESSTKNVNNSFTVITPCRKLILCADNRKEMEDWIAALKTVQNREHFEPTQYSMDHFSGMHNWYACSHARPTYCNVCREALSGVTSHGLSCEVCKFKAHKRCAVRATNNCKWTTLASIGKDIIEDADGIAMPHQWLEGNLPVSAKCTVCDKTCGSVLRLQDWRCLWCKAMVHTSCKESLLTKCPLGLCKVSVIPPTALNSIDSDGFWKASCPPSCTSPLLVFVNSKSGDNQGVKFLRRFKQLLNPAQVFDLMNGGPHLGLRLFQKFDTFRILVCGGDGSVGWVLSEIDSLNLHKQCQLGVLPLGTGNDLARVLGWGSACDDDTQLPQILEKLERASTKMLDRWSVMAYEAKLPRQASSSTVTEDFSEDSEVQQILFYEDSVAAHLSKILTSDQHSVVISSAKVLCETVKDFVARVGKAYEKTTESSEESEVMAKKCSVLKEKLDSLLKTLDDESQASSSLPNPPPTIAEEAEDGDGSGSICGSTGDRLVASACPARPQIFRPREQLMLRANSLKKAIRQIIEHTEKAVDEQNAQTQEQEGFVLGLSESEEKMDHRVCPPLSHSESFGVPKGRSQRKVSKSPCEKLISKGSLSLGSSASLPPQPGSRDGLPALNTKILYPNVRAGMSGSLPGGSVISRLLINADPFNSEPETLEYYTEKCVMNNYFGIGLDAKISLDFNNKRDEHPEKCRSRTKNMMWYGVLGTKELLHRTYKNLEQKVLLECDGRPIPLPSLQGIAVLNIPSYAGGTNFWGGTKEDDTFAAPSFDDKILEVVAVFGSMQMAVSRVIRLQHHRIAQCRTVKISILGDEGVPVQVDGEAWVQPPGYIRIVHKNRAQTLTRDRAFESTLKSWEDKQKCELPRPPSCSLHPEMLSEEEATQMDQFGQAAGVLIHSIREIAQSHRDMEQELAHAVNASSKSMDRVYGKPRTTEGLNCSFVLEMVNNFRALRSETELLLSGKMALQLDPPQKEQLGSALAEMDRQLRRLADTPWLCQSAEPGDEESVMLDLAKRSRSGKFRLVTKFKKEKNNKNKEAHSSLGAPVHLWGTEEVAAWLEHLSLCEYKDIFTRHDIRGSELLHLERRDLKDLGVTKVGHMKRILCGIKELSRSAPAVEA

inhibition	SMILES
inactive	CCCCCCCCCCCCc1ccc(C(=O)NC2(C(=N)N)CC2)cc1
inactive	CCCCCCCCCCCCc1ccc(NC(=O)C2(C(=N)N)CC2)cc1

target: Protein kinase C alpha type (Homo sapiens) (UniProt P17252); assay: Inhibition of PKCalpha up to 10 uM; conditions: not given
Outline: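 Compound tested at protein kinase C α at concentrations up to 10 μM.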

inhibition	SMILES
inactive	CCCCCCCCCCCCc1ccc(C(=O)NC2(C(=N)N)CC2)cc1
inactive	CCCCCCCCCCCCc1ccc(NC(=O)C2(C(=N)N)CC2)cc1

target: T2, Sphingosine kinase 2 (Mus musculus) (UniProt Q9JIA7); assay: Inhibition of mouse recombinant SPHK2 expressed in baculovirus-infected Sf9 cells in presence of sphingosine; conditions: not given
T2 sequence (whole entry): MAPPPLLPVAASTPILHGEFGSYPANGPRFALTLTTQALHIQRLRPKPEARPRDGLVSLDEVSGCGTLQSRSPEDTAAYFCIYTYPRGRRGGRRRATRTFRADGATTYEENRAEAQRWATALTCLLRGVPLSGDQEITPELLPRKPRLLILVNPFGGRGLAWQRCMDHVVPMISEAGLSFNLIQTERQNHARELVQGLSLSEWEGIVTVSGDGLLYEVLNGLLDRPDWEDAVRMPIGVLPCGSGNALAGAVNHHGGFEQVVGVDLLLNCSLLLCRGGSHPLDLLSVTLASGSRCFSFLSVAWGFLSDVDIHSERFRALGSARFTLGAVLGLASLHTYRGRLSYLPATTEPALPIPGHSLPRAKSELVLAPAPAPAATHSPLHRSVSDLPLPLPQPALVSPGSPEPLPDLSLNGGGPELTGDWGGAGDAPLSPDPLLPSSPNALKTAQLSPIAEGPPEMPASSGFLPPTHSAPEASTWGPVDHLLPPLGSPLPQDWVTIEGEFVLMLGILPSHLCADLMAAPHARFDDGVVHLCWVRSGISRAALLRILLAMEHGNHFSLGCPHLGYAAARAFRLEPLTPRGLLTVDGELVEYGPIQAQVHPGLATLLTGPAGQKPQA
Outline: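 Enzyme source was a 10,000 × g supernatant of Sf9 cells infected for 72 h with baculovirus encoding mouse SphK2, using 2–3 μg protein per assay. Sphingosine phosphorylation conditions were as in an earlier report.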

SMILES	Ki [µM]
CCCCCCCCCCCCCCCCc1ccc(C(=O)NC2(C(=N)N)CC2)cc1	10
CCCCCCCCCCCCc1ccc(C(=O)NC2(C(=N)N)CC2)cc1	0.5
CCCCCCCCCCCCc1ccc(NC(=O)C2(C(=N)N)CC2)cc1	6
CCCCCCCCCCCCCCc1ccc(NC(=O)C2(C(=N)N)CC2)cc1	> 100
CCCCCCCCCCCCCCc1ccc(C(=O)NC2(C(=N)N)CC2)cc1	32
CCCCCCCCCCc1ccc(NC(=O)C2(C(=N)N)CC2)cc1	4
CCCCCCCCCCCCCCCCc1ccc(NC(=O)C2(C(=N)N)CC2)cc1	> 100

Second part, the compound after the results:

Ki [µM]	SMILES
25	CCCCCCCCc1ccc(C(=O)N[C@H](C)C(=N)N)cc1
23	CCCCCCCCc1ccc(C(=O)NC2(C(=N)N)CC2)cc1
4	CCCCCCCCCCc1ccc(C(=O)NC2(C(=N)N)CC2)cc1
20	CCCCCCCCc1ccc(C(=O)N[C@@H](C)C(=N)N)cc1.Cl
60	CCCCCCCCc1ccc(C(=O)NCC(=N)N)cc1
> 100	CCCCCCCCc1ccc(C(=O)N[C@@H](C)C(=O)O)cc1
> 100	CCCCCCCCc1ccc(C(=O)N[C@@H](C)C(N)=O)cc1

test system: VSMC; assay: Inhibition of FBS-induced SPHKk1 mRNA level in rat VSMC after 4 hrs by RT-PCR; type: functional; conditions: not given
Outline: (§2)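 Rat aortic VSMC stimulated with 10% FBS for 4 h. Total RNA extracted with Trizol and reverse-transcribed. Sphk1 and Sphk2 mRNA measured by quantitative real-time PCR and normalized to 18S rRNA, N=3.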

SMILES	inhibition
CCCCCCCCc1ccc(C(=O)N[C@@H](C)C(=N)N)cc1.Cl	inactive

test system: VSMC; assay: Inhibition of FBS-induced SPHKk2 mRNA level in rat VSMC after 4 hrs by RT-PCR; type: functional, cell-based; conditions: not given; outline: as §2

SMILES	inhibition
CCCCCCCCc1ccc(C(=O)N[C@@H](C)C(=N)N)cc1.Cl	inactive

target: T3, Sphingosine kinase 2 (Rattus norvegicus) (UniProt A6JB73); assay: Inhibition of [32P]S1P/FBS-stimulated SPHK2 in rat VSMC after 12 hrs relative to control; conditions: not given
T3 sequence (whole entry): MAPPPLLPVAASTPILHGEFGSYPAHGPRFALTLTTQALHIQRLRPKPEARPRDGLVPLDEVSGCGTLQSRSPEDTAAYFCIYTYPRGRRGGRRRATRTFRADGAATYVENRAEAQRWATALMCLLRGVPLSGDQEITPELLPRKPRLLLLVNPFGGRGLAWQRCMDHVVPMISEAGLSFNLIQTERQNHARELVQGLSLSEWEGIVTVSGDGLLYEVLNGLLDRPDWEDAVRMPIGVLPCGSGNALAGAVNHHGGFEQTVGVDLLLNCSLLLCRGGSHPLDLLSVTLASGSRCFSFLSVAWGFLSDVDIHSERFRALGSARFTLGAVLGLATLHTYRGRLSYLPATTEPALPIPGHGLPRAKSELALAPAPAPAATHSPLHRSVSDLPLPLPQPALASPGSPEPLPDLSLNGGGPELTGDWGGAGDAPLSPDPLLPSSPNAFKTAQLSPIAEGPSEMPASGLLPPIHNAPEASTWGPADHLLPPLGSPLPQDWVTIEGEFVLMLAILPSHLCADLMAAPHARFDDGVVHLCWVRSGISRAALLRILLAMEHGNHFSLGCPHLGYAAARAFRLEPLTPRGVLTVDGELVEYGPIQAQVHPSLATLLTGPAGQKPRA
Outline: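 Rat aortic VSMC stimulated with 10% FBS for 0, 3, 6 and 12 h. SphK2 activity measured as [32P]-S1P formation, N=3.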

inhibition	SMILES
inactive	CCCCCCCCc1ccc(C(=O)N[C@@H](C)C(=N)N)cc1.Cl

test system: VSMC; assay: Inhibition of FBS-induced intracellular concentration of S1P in rat VSMC; type: functional, cell-based; conditions: not given

SMILES	inhibition
CCCCCCCCc1ccc(C(=O)N[C@@H](C)C(=N)N)cc1.Cl	Active

test system: not listed separately; assay: Inhibition of FBS-induced cell proliferation of rat VSMC after 24 hrs by BrdU incorporation assay; type: functional, cell-based; conditions: not given
Outline: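 Rat aortic VSMC pretreated with compound for 30 min, then stimulated with 10% FBS for 24 h. Proliferation measured by BrdU incorporation (10 μM BrdU) using an immuno-absorbance read-out, dose-response, N=6.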

SMILES	EC50 [µM]
CCCCCCCCc1ccc(C(=O)N[C@@H](C)C(=N)N)cc1.Cl	10

test system: not listed separately; assay: Cytotoxicity against rat VSMC assessed as cell viability at 0.1 to 100 uM; type: cell-based; conditions: in the assay text read “0.001 to 100 uM” for “0.1 to 100 uM”
Outline: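 Rat aortic vascular smooth muscle cells, cultured in vitro, exposed to compound across 0.001–100 μM. Cytotoxic response read with the MultiTox-Fluor fluorescence assay, using 20 μM cyclosporine A as reference, N=3.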

SMILES	Activity
CCCCCCCCc1ccc(C(=O)N[C@@H](C)C(=N)N)cc1.Cl	Non-toxic

target: Sphingosine kinase 1 (Homo sapiens) (UniProt Q9NYA1); assay: not given; conditions: Sf9
Sequence (Q9NYA1 whole entry): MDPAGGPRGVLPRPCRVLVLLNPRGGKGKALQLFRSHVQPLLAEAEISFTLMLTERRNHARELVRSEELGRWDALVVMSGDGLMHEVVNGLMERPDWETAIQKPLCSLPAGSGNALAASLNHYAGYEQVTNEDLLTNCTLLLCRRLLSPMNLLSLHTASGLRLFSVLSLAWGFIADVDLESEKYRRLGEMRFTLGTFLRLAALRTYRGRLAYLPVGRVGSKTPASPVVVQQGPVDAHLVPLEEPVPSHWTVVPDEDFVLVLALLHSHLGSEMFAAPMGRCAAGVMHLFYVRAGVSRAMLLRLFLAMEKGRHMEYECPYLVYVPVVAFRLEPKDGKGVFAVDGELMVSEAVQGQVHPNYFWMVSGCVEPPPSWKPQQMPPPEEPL

SMILES	Ki [µM]
CCCCCCCCCCCCCCCCc1ccc(C(=O)NC2(C(=N)N)CC2)cc1	36
CCCCCCCCCCCCc1ccc(C(=O)NC2(C(=N)N)CC2)cc1	0.2
CCCCCCCCCCCCc1ccc(NC(=O)C2(C(=N)N)CC2)cc1	0.3
CCCCCCCCCCCCCCc1ccc(NC(=O)C2(C(=N)N)CC2)cc1	8.4
CCCCCCCCCCCCCCc1ccc(C(=O)NC2(C(=N)N)CC2)cc1	10
CCCCCCCCCCc1ccc(NC(=O)C2(C(=N)N)CC2)cc1	3
CCCCCCCCCCCCCCCCc1ccc(NC(=O)C2(C(=N)N)CC2)cc1	30

Other lines, results leading:

Ki [µM]	SMILES
> 100	CCCCCCCCc1ccc(C(=O)N[C@H](C)C(=N)N)cc1
25	CCCCCCCCc1ccc(C(=O)NC2(C(=N)N)CC2)cc1
5	CCCCCCCCCCc1ccc(C(=O)NC2(C(=N)N)CC2)cc1
55	CCCCCCCCc1ccc(C(=O)N[C@@H](C)C(=N)N)cc1.Cl
> 100	CCCCCCCCc1ccc(C(=O)NCC(=N)N)cc1
> 100	CCCCCCCCc1ccc(C(=O)N[C@@H](C)C(=O)O)cc1
> 100	CCCCCCCCc1ccc(C(=O)N[C@@H](C)C(N)=O)cc1

test system: VSMC; assay: Inhibition of serum-induced cell proliferation of rat VSMC; conditions: not given

SMILES	inhibition
CCCCCCCCc1ccc(C(=O)N[C@@H](C)C(=N)N)cc1.Cl	Active

target: T2, Sphingosine kinase 2 (Mus musculus); assay: Ratio of Ki to Km for mouse recombinant SPHK2 expressed in baculovirus-infected Sf9 cells; conditions: not given

SMILES	Ratio
CCCCCCCCCCCCCCCCc1ccc(C(=O)NC2(C(=N)N)CC2)cc1	2
CCCCCCCCCCCCc1ccc(C(=O)NC2(C(=N)N)CC2)cc1	0.1
CCCCCCCCCCCCc1ccc(NC(=O)C2(C(=N)N)CC2)cc1	1.2
CCCCCCCCCCCCCCc1ccc(NC(=O)C2(C(=N)N)CC2)cc1	> 20
CCCCCCCCCCCCCCc1ccc(C(=O)NC2(C(=N)N)CC2)cc1	6.4
CCCCCCCCCCc1ccc(NC(=O)C2(C(=N)N)CC2)cc1	0.8
CCCCCCCCCCCCCCCCc1ccc(NC(=O)C2(C(=N)N)CC2)cc1	> 20

The next lines start with the values.

Ratio	SMILES
5	CCCCCCCCc1ccc(C(=O)N[C@H](C)C(=N)N)cc1
4.6	CCCCCCCCc1ccc(C(=O)NC2(C(=N)N)CC2)cc1
0.8	CCCCCCCCCCc1ccc(C(=O)NC2(C(=N)N)CC2)cc1
4	CCCCCCCCc1ccc(C(=O)N[C@@H](C)C(=N)N)cc1.Cl
12	CCCCCCCCc1ccc(C(=O)NCC(=N)N)cc1
> 20	CCCCCCCCc1ccc(C(=O)N[C@@H](C)C(=O)O)cc1
> 20	CCCCCCCCc1ccc(C(=O)N[C@@H](C)C(N)=O)cc1

test system: not listed separately; assay: Cytotoxicity against rat VSMC assessed as cell viability at 10 uM by microscopical analysis; conditions: not given

SMILES	Activity
CCCCCCCCc1ccc(C(=O)N[C@@H](C)C(=N)N)cc1.Cl	Non-toxic
